This note sets out measurements from ChEMBL document CHEMBL3244208, “Quantitative structure-activity relationships for 5-substituted 8-hydroxyquinolines as inhibitors of dental plaque” (J Med Chem, 1977).

Series [1] can be described thus: 1-Octanol-water partition coefficient, log P of the compound by spectrophotometer analysis corrected for ionization. The format is physicochemical. The method in brief: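 Octanol-water log P was measured by the shake-flask method: UV-spectrophotometric assay of one phase, the other by difference, at least triplicate runs with different sample amounts, averaged. The measured log P was then corrected for ionization.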

Series [2] in a line: Ionization constant, pKa of quinoline nitrogen group of the compound at 1 mM by potentiometric analysis. Format: physicochemical. The method, boiled down:
(§1)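 Potentiometric titration of 10⁻³ M test solutions in ethanol (95%)–water mixtures of varying proportion, 100 ml per titration, at 25 ± 0.1 °C under nitrogen with stirring. Titrant added in 0.25-ml aliquots, with stirring and gas stopped for each pH reading. Acidic function titrated with 0.02 N KOH, basic function with 0.02 N HCl. Boiled distilled, deionized water used for dilutions.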

A short description of series [3]: Ionization constant, pKa of 8-hydroxyl group of the compound at 1 mM by potentiometric analysis. The format is physicochemical. The method, boiled down:
as §1

Series [4] can be described thus: 1-Octanol-water partition coefficient, log P of the compound by spectrophotometer analysis. Format: physicochemical. The method, boiled down:
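Shake-flask partition between 1-octanol and water. Phase-volume ratio and sample amount set so that test-layer absorbance after partitioning fell between 0.2 and 0.9 in a 1-cm cell. The solute was measured by UV spectrophotometry in one layer only, and the other layer was obtained by difference. P = C_octanol/C_water. At least triplicate runs with different sample amounts, log P averaged.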

A short description of series [5]: Ionization constant, pKa of substituent at 5th position of the compound at 1 mM by potentiometric analysis. The format is physicochemical. The method in brief: as §1
The subject of a further series is Streptococcus mutans. Put plainly: Antibacterial activity against Streptococcus mutans No.6715 assessed as inhibition of bacterial growth after 24 to 48 hrs by spectrophotometric analysis. Format: functional. To be noted: for MIC: Streptococcus mutans, No.6715. The method in brief:
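S. mutans No. 6715, pure plaque-forming strain; media inoculated with 0.20 ml of a 24-h culture. Incubated anaerobically at 37 °C. Growth was read spectrophotometrically (% T) at 24 and 48 h. Dilution series run in sets of five tubes. MIC (molar) was taken as the lowest drug level whose tubes read above 60% T at 24 h.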

The logP is the decadic logarithm of the partition coefficient of the neutral form, usually between octanol and water. A low value points to lower lipophilicity. In general, pKa refers to the pH at which an ionisable group is half protonated. Low readings indicate a stronger acid or weaker base, high ones a weaker acid or stronger base. Consider `OCc1ccc(O)c2ncccc12`, for which the logP in series [1] and in series [4] was 1 each time. Moreover, the figures for the pKa at 1000 µM in series [2] and in series [3] were 4.93 and 9.53, respectively.
For `O=Cc1ccc(O)c2ncccc12`, the logP in series [1] turned out to be 2.07. Besides, the pKa at 1000 µM in series [2] turned out to be 4.42; in series [3], 7.01.
Consider `Oc1ccc(I)c2cccnc12`, for which the logP in series [1] is 3.29. The pKa at 1000 µM in series [2] was 4.43; in series [3] it was 8.31.
Consider `CC(=O)c1ccc(O)c2ncccc12`, for which, in series [1], the logP is 1.96. Moreover, the pKa at 1000 µM in series [2] worked out at 4.07; in series [3] it was 7.62.
With `COc1ccc(O)c2ncccc12`, the lipophilicity (logP) in series [1] and in series [4] was 2.1 in each case. Also, the pKa at 1000 µM in series [2] amounted to 4.84; in series [3], 9.96.
Turning to `CN(C)Cc1ccc(O)c2ncccc12`, the values for the logP in series [1] and in series [4] were 2.37 and 1.06, respectively. Besides, the values for the pKa at 1000 µM in series [2], in series [5] and in series [3] were 4.47, 8.66 and 9.46, respectively.
The matching figures for `CCN(CC)Cc1ccc(O)c2ncccc12`: 4.41, 1.41, 4.48, 9.32 and 9.19.
As for `N#CCc1ccc(O)c2ncccc12`, the logP in series [1] was determined as 1.82. The pKa at 1000 µM came out at 4.3 in series [2] and 9.25 in series [3].
`COC(=O)Cc1ccc(O)c2ncccc12`: the pKa at 1000 µM is 4.72 in series [2] and 9.46 in series [3].
Consider `CCOC(=O)Cc1ccc(O)c2ncccc12`, for which, in series [1], the logP is 2.27. The pKa at 1000 µM in series [2] turned out to be 4.72; in series [3], 9.4.
Broadly, the MIC is the lowest concentration found to suppress growth. `Cl.Oc1cccc2cccnc12`: in the series on Streptococcus mutans, the “log(1/MIC)” value was -0.301 and the MIC came to 2 µM.
In the same order, the values of `Cl.Oc1ccc(Cl)c2cccnc12` are -0.301 and 2 µM.
In the case of `Cl.O=[N+]([O-])c1ccc(O)c2ncccc12`, in the series with Streptococcus mutans, the “log(1/MIC)” value is on record as -1.903 and the MIC worked out at 80 µM.
In the same order, the values of `CC(=O)c1ccc(O)c2ncccc12.Cl` are -0.602 and 4 µM.
For the compound `Cc1ccc(O)c2ncccc12.Cl`, in the series on Streptococcus mutans, the “log(1/MIC)” value was -1.301 and the MIC was found to be 20 µM.
In the same order, the values of `COc1ccc(O)c2ncccc12.Cl` are -1.602 and 40 µM.
In the same order, the values of `CN(C)Cc1ccc(O)c2ncccc12.Cl` are -1.602 and 40 µM.
In the same order, the values of `CCN(CC)Cc1ccc(O)c2ncccc12.Cl` are -1.602 and 40 µM.
`Cl.OCc1ccc(O)c2ncccc12`: in the series on Streptococcus mutans, the “log(1/MIC)” value is listed as -2 and the MIC was 100 µM.
For the compound `Cl.N#CCc1ccc(O)c2ncccc12`, in the series with Streptococcus mutans, the “log(1/MIC)” value is listed as -1.778 and the MIC is 60 µM.
On to `COC(=O)Cc1ccc(O)c2ncccc12.Cl`, for which, in the series on Streptococcus mutans, the “log(1/MIC)” value is -2.903 and the MIC was found to be 800 µM.
The matching figures for `CCOC(=O)Cc1ccc(O)c2ncccc12.Cl`: -2.903 and 800 µM.
The matching figures for `Cl.Oc1ccc(I)c2cccnc12`: -0.602 and 4 µM.
The matching figures for `Cl.O=Cc1ccc(O)c2ncccc12`: -0.778 and 6 µM.
For the compound `Oc1ccc(Cl)c2cccnc12` [CLOXYQUIN], the logP in series [1] is 2.94; in series [4], 2.91. Besides, the results for the pKa at 1000 µM in series [2] and in series [3] were 3.8 and 8.7, respectively.
The matching figures for `O=[N+]([O-])c1ccc(O)c2ncccc12` [NITROXOLINE]: 0.11, -1.17, 3.68 and 5.97.
Consider `Oc1cccc2cccnc12` [OXYQUINOLINE], for which, in series [1], the logP worked out at 1.95. Further, the pKa at 1000 µM in series [2] worked out at 5.14; in series [3], 9.64.
On to `Cc1ccc(O)c2ncccc12` [TILIQUINOL], for which the lipophilicity (logP) in series [1] and in series [4] was 2.38 in each case. For the same compound, the pKa at 1000 µM in series [2] amounted to 5.25; in series [3], 9.92.
